In assay [1] the target is T1, Nonstructural protein 5A (Hepatitis C virus) (UniProt Q5L478).
T1 sequence (whole entry): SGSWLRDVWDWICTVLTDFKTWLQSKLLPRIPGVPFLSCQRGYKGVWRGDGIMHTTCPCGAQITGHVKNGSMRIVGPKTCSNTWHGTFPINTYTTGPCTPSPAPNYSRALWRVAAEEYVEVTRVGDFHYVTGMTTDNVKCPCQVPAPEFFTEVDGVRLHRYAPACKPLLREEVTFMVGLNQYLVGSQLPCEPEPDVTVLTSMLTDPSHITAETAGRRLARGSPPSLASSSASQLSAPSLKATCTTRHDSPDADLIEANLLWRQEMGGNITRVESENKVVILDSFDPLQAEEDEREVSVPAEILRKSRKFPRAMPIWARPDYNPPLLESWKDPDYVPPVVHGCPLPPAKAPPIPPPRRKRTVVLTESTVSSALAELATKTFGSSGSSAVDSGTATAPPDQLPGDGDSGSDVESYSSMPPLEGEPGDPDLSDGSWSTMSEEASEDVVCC
The assay can be described thus: Inhibition of HCV GT1a NS5A assessed as suppression of replicon RNA level by real-time PCR analysis. As to conditions: Hepatitis C virus subtype 1a.

The target of assay [2] is T1, Nonstructural protein 5A (Hepatitis C virus). In words: Inhibition of HCV GT2b NS5A assessed as suppression of replicon RNA level by real-time PCR analysis. As to conditions: Hepatitis C virus subtype 2b. A digest of the protocol:
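GT2b replicon, which carries the naturally occurring NS5A 31M resistance-associated variant; potency given as EC90 in nM.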
A general note: In antiviral work, replicon cells carry a viral genome segment that copies itself.

For assay [3] the target is unchanged. In words: Inhibition of HCV GT3a NS5A assessed as suppression of replicon RNA level by real-time PCR analysis. As to conditions: Hepatitis C virus subtype 3a.
Assay [4] concerns T2, Nonstructural protein 5A (Hepatitis C virus), Q5L478 [Y93H].
T2 sequence (whole entry): T1 sequence (whole entry) with Y93H
In words: Inhibition of HCV GT1a NS5A Y93H mutant assessed as suppression of replicon RNA level by real-time PCR analysis. As to conditions: Hepatitis C virus subtype 1a.

Assay [5] relates to Nonstructural protein 5A (Hepatitis C virus), Q5L478 [UNDEFINED MUTATION]. The assay can be described thus: Inhibition of HCV GT1a NS5A L31V mutant assessed as suppression of replicon RNA level by real-time PCR analysis. As to conditions: Hepatitis C virus subtype 1a.
Assay [6] deals with T1, Nonstructural protein 5A (Hepatitis C virus). In words: Inhibition of HCV GT1b NS5A assessed as suppression of replicon RNA level by real-time PCR analysis. As to conditions: Hepatitis C virus subtype 1b.

Experimental findings from ChEMBL document CHEMBL4431385, “Substituted tetracyclic indole core derivatives of HCV NS5A inhibitor MK-8742” (Bioorg Med Chem Lett, 2016) are described below.

Residue numbers refer to the chain shown, from its start.

Usually EC90 stands for the point of the concentration-response curve where the effect stands at 90%. With `COC(=O)N[C@H](C(=O)N1CCC[C@H]1c1ncc(-c2ccc3c(c2)OC(c2cc(OC)cc(OC)c2)n2c-3cc3cc(-c4cnc([C@@H]5CCCN5C(=O)[C@@H](NC(=O)OC)C(C)C)[nH]4)ccc32)[nH]1)C(C)C` (stereo partly specified), the EC90 came out at 0.004 nM in assay [1]; 11 nM in assay [2]; 0.08 nM in assay [3]; 8 nM in assay [4]; 0.3 nM in assay [5].

Take `COC(=O)N[C@H](C(=O)N1CCC[C@H]1c1ncc(-c2ccc3c(c2)OCn2c-3cc3c(F)c(-c4cnc([C@@H]5CCCN5C(=O)[C@@H](NC(=O)OC)C(C)C)[nH]4)ccc32)[nH]1)C(C)C`: the concentration for an effect of 90% (EC90) in assay [1] was above 0.8 nM; in assay [6], above 0.5 nM.

Consider `CCOc1cccc(C2Oc3cc(-c4cnc([C@@H]5CCCN5C(=O)[C@@H](NC(=O)OC)C(C)C)[nH]4)ccc3-c3cc4cc(-c5cnc([C@@H]6CCCN6C(=O)[C@@H](NC(=O)OC)C(C)C)[nH]5)ccc4n32)c1` (stereo partly specified), for which the 90% effect concentration (EC90) in assay [1] is 0.02 nM; in assay [2], 22 nM; in assay [3], 0.2 nM; in assay [4] it was 16 nM; in assay [5], 0.9 nM.

In the case of `COC(=O)N[C@H](C(=O)N1CCC[C@H]1c1ncc(-c2ccc3c(c2)cc2n3C(c3cccc(OC(C)C)c3)Oc3cc(-c4cnc([C@@H]5C[C@@H](F)CN5C(=O)[C@@H](NC(=O)OC)C(C)C)[nH]4)cc(F)c3-2)[nH]1)C(C)C` (stereo partly specified), the EC90 stood at 0.01 nM in assay [1]; 28 nM in assay [2]; 0.07 nM in assay [3]; 0.9 nM in assay [4]; 0.6 nM in assay [5].

With `COC(=O)N[C@H](C(=O)N1CCC[C@H]1c1ncc(-c2cc(F)c3c(c2)OC(c2ccc(OC)cc2)n2c-3cc3cc(-c4cnc([C@@H]5CCCN5C(=O)[C@@H](NC(=O)OC)C(C)C)[nH]4)ccc32)[nH]1)C(C)C` (stereo partly specified), the EC90 in assay [1] turned out to be 0.01 nM; in assay [2], 5 nM; in assay [4] it was 3 nM; in assay [5], 0.2 nM.

On to `COC(=O)N[C@H](C(=O)N1C[C@H](F)C[C@H]1c1ncc(-c2cc(F)c3c(c2)OC(c2ccc(OC(F)(F)F)cc2)n2c-3cc3cc(-c4cnc([C@@H]5C[C@@H](F)CN5C(=O)[C@@H](NC(=O)OC)C(C)C)[nH]4)ccc32)[nH]1)C(C)C` (stereo partly specified), for which the concentration for an effect of 90% (EC90) in assay [1] is 0.01 nM; in assay [2] it was 35 nM; in assay [3], 1 nM; in assay [4], 0.2 nM.

As for `COC(=O)N[C@H](C(=O)N1CCC[C@H]1c1ncc(-c2ccc3c(c2)cc2n3C(c3cccc(OC(F)F)c3)Oc3cc(-c4cnc([C@@H]5C[C@@H](F)CN5C(=O)[C@@H](NC(=O)OC)C(C)C)[nH]4)cc(F)c3-2)[nH]1)C(C)C` (stereo partly specified), the concentration for an effect of 90% (EC90) in assay [1] turned out to be 0.002 nM; in assay [2] it was 22 nM; in assay [3] it was 0.2 nM; in assay [4], 0.3 nM; in assay [5], 0.7 nM.

As for `COC(=O)N[C@H](C(=O)N1CCC[C@H]1c1ncc(-c2ccc3c(c2)OC(c2cc(Cl)cc(OC)c2)n2c-3cc3cc(-c4cnc([C@@H]5CCCN5C(=O)[C@@H](NC(=O)OC)C(C)C)[nH]4)ccc32)[nH]1)C(C)C` (mixture of isomers), the EC90 in assay [1] came out at 0.03 nM; in assay [2], 202 nM; in assay [3], 0.8 nM; in assay [4] it was 15 nM; in assay [5], 0.2 nM.

For `COC(=O)N[C@H](C(=O)N1CCC[C@H]1c1ncc(-c2cc3c(c(-c4ccccc4)c2)-c2cc4cc(-c5cnc([C@@H]6CCCN6C(=O)[C@@H](NC(=O)OC)C(C)C)[nH]5)ccc4n2CO3)[nH]1)C(C)C`, the EC90 amounted to 1 nM in assay [1]; 108 nM in assay [2]; 47 nM in assay [3]; 250 nM in assay [4]; 1 nM in assay [5].

In the case of `COC(=O)N[C@H](C(=O)N1CCC[C@H]1c1ncc(-c2cc(F)c3c(c2)OC(c2cc(OC)cc(OC)c2)n2c-3cc3cc(-c4cnc([C@@H]5CCCN5C(=O)[C@@H](NC(=O)OC)C(C)C)[nH]4)ccc32)[nH]1)C(C)C` (stereo partly specified), the EC90 in assay [1] is 0.004 nM; in assay [2], 0.6 nM; in assay [3], 0.06 nM; in assay [4], 3 nM; in assay [5] it was 0.1 nM.

Regarding `CCOc1cccc(C2Oc3cc(-c4cnc([C@@H]5CCCN5C(=O)[C@@H](NC(=O)OC)C(C)C)[nH]4)cc(F)c3-c3cc4cc(-c5cnc([C@@H]6CCCN6C(=O)[C@@H](NC(=O)OC)C(C)C)[nH]5)ccc4n32)c1` (stereo partly specified), the EC90 was 0.01 nM in assay [1]; 8 nM in assay [2]; 0.02 nM in assay [3]; 2 nM in assay [4]; 0.2 nM in assay [5].

As to `CCOc1cccc(C2Oc3cc(-c4cnc([C@@H]5C[C@@H](F)CN5C(=O)[C@@H](NC(=O)OC)C(C)C)[nH]4)cc(F)c3-c3cc4cc(-c5cnc([C@@H]6C[C@@H](F)CN6C(=O)[C@@H](NC(=O)OC)C(C)C)[nH]5)ccc4n32)c1` (stereo partly specified), the EC90 in assay [1] is 0.01 nM; in assay [2], 69 nM; in assay [3], 0.6 nM; in assay [4], 0.2 nM; in assay [5] it was 3 nM.

`COC(=O)N[C@H](C(=O)N1C[C@H](F)C[C@H]1c1ncc(-c2cc(F)c3c(c2)OC(c2cccc(OC(C)C)c2)n2c-3cc3cc(-c4cnc([C@@H]5C[C@@H](F)CN5C(=O)[C@@H](NC(=O)OC)C(C)C)[nH]4)ccc32)[nH]1)C(C)C` (stereo partly specified): the EC90 was found to be 0.01 nM in assay [1]; 122 nM in assay [2]; 1 nM in assay [3]; 0.1 nM in assay [4]; 4 nM in assay [5].

Turning to `CCOc1cccc(C2Oc3cc(-c4cnc([C@@H]5C[C@@H](F)CN5C(=O)[C@@H](NC(=O)OC)C(C)C)[nH]4)cc(F)c3-c3cc4cc(-c5cnc([C@@H]6CCCN6C(=O)[C@@H](NC(=O)OC)C(C)C)[nH]5)ccc4n32)c1` (stereo partly specified), the 90% effect concentration (EC90) in assay [1] was 0.01 nM; in assay [2], 17 nM; in assay [3], 0.1 nM; in assay [4] it was 0.4 nM.

Regarding `COC(=O)N[C@H](C(=O)N1CCC[C@H]1c1ncc(-c2cc3c(c(C4CC4)c2)-c2cc4cc(-c5cnc([C@@H]6CCCN6C(=O)[C@@H](NC(=O)OC)C(C)C)[nH]5)ccc4n2CO3)[nH]1)C(C)C`, the 90% effect concentration (EC90) came out at 0.7 nM in assay [1]; 454 nM in assay [2]; 74 nM in assay [3]; 890 nM in assay [4]; 0.7 nM in assay [5].

`COC(=O)N[C@H](C(=O)N1CCC[C@H]1c1ncc(-c2cc(F)c3c(c2)OC(c2cccc(OC(C)C)c2)n2c-3cc3cc(-c4cnc([C@@H]5CCCN5C(=O)[C@@H](NC(=O)OC)C(C)C)[nH]4)ccc32)[nH]1)C(C)C` (stereo partly specified): the 90% effect concentration (EC90) in assay [1] is 0.01 nM; in assay [2], 18 nM; in assay [3] it was 0.05 nM; in assay [4], 6 nM; in assay [5], 0.2 nM.

In the case of `COC(=O)N[C@H](C(=O)N1CCC[C@H]1c1ncc(-c2ccc3c(c2)OC(c2cccc(OC(C)C)c2)n2c-3cc3cc(-c4cnc([C@@H]5CCCN5C(=O)[C@@H](NC(=O)OC)C(C)C)[nH]4)ccc32)[nH]1)C(C)C` (stereo partly specified), the EC90 in assay [1] is 0.01 nM; in assay [2], 145 nM; in assay [3], 0.08 nM; in assay [4] it was 34 nM; in assay [5] it was 0.5 nM.

Turning to `COC(=O)N[C@H](C(=O)N1CCC[C@H]1c1ncc(-c2ccc3c(c2)OC(c2ccc(OC)cc2)n2c-3cc3cc(-c4cnc([C@@H]5CCCN5C(=O)[C@@H](NC(=O)OC)C(C)C)[nH]4)ccc32)[nH]1)C(C)C` (stereo partly specified), the figures for the EC90 in assay [1], in assay [2] and in assay [4] were 0.04 nM, 15 nM and 82 nM, respectively.

As for `COC(=O)N[C@H](C(=O)N1CCC[C@H]1c1ncc(-c2ccc3c(c2)cc2n3C(c3cccc(OC(F)(F)F)c3)Oc3cc(-c4cnc([C@@H]5C[C@@H](F)CN5C(=O)[C@@H](NC(=O)OC)C(C)C)[nH]4)ccc3-2)[nH]1)C(C)C` (stereo partly specified), the 90% effect concentration (EC90) in assay [1] came out at 0.02 nM; in assay [2], 48 nM; in assay [4] it was 1.7 nM; in assay [5], 1.8 nM.

Regarding `COC(=O)N[C@H](C(=O)N1C[C@H](F)C[C@H]1c1ncc(-c2cc(F)c3c(c2)OC(c2cccc(O[C@@H]4CCOC4)c2)n2c-3cc3cc(-c4cnc([C@@H]5C[C@@H](F)CN5C(=O)[C@@H](NC(=O)OC)C(C)C)[nH]4)ccc32)[nH]1)C(C)C` (mixture of isomers), the EC90 in assay [1] worked out at 0.04 nM; in assay [2], 2 nM; in assay [3] it was 2 nM; in assay [4], 1 nM; in assay [5], 7 nM.
